The source made the active and inactive calls. No cut-off for these calls is given here.
Key:
[1] = target: T1, TLR7 and TLR8 (Homo sapiens) (UniProt Q9NYK1+Q9NR97); test: Agonist activity at human TLR7/8 expressed in human PBMC cells assessed as induction of IL-1beta production at 0.1 to 32 ug/ml incubated for 12 hrs by multiplexed immunoassay; format: cell-based; conditions: filed as agonist, dose 0.1-32 µg/ml
Method in brief: (§1)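 Healthy-volunteer PBMCs from a single donor were isolated by Ficoll−Hypaque gradient and plated at 2.0 × 10⁶ cells/mL. They were stimulated for 12 h with escalating compound concentrations. Supernatants were assayed in duplicate on a 41-analyte magnetic bead cytokine/chemokine panel read by Luminex. EC_max is the concentration giving maximal cytokine induction.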

[2] = target: T1, TLR7 and TLR8 (Homo sapiens); test: Agonist activity at human TLR7/8 expressed in human PBMC cells assessed as induction of IL-6 production at 0.1 to 32 ug/ml incubated for 12 hrs by multiplexed immunoassay; format: cell-based; conditions: filed as agonist, dose 0.1-32 µg/ml; method in brief: as §1
CT26 [3] = test: Antitumor activity against mouse CT26 cells implanted in BALB/c mouse assessed as reduction in tumor volume at 25 ug, ip administered once a week in presence of anti-PD-1 antibodies and measured every 3 days for 23 days; format: functional, organism-based; conditions: dose 25.0 µg, time 23.0 day
Method in brief: (§2)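 Subcutaneous CT26 tumours were grown in BALB/c mice, with cells cultured in DMEM/10% FBS. At a mean tumour size of 100 mm³, mice were randomised (n = 5/group). Agonist was given ip once weekly; anti-PD-1 or IgG isotype was given ip at 200 μg twice weekly. Tumour volume (V = 1/2ab²) was measured every 3 days. Mice were euthanised at 2000 mm³.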

[4] = Toxicity in BALB/c mouse implanted with mouse CT26 cells assessed as decrease in body weight at 25 ug, ip administered once a week for 23 days; format: organism-based; conditions: in vivo, 552 h, dose 25 µg, time 23 day
Method in brief: (§3)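 CT26 subcutaneous tumor-bearing BALB/c mice (n = 5) were treated from 100 mm³ tumor volume. TLR7/8 agonist was given ip once weekly, alone or with anti-PD-1 antibody (200 μg ip, twice weekly). Body weight was tracked over the treatment period and reported as mean ± SEM.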

[5] = Toxicity in BALB/c mouse implanted with mouse CT26 cells assessed as decrease in body weight at 25 ug, ip administered once a week in presence of anti-PD-1 antibodies for 23 days; format: organism-based; conditions: in vivo, 552 h, dose 25 µg, time 23 day; method in brief: as §3
CT26 [6] = test: Antitumor activity against mouse CT26 cells implanted in BALB/c mouse assessed as tumor growth inhibition at 50 ug, ip administered once a week and measured every 3 days for 23 days relative to control; format: functional; conditions: dose 50 µg; time 23 day; method in brief: as §2
CT26 [7] = test: Antitumor activity against mouse CT26 cells implanted in BALB/c mouse assessed as tumor growth inhibition at 50 ug, ip administered once a week in presence of anti-PD-1 antibodies and measured every 3 days for 23 days relative to control; format: functional; conditions: dose 50 µg; time 23 day; method in brief: as §2
[8] = Acute toxicity in BALB/c mouse assessed as mortality at 120 mg/kg, ip administered as single dose; format: organism-based; conditions: in vivo
[9] = Subacute toxicity in BALB/c mouse assessed as body weight loss at 1.73 g, ip administered as single dose; format: organism-based; conditions: in vivo
Method in brief: (§4)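 Subacute study in BALB/c mice, with treated and control groups. Body weight was recorded every day. Spleens were weighed and photographed, and tissues were examined by H&E staining.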

[10] = target: T1, TLR7 and TLR8 (Homo sapiens); test: Agonist activity at human TLR7/8 expressed in human PBMC cells assessed as induction of TNFalpha production by measuring concentration required to induce maximal response incubated for 12 hrs by multiplexed immunoassay; format: cell-based; conditions: filed as agonist; method in brief: as §1
[11] = target: T1, TLR7 and TLR8 (Homo sapiens); test: Agonist activity at human TLR7/8 expressed in human PBMC cells assessed as induction of IL-6 production by measuring concentration required to induce maximal response incubated for 12 hrs by multiplexed immunoassay; format: cell-based; conditions: filed as agonist; method in brief: as §1
[12] = target: T1, TLR7 and TLR8 (Homo sapiens); test: Agonist activity at human TLR7/8 expressed in human PBMC cells assessed as induction of IL-10 production by measuring concentration required to induce maximal response incubated for 12 hrs by multiplexed immunoassay; format: cell-based; conditions: filed as agonist; method in brief: as §1
[13] = target: T1, TLR7 and TLR8 (Homo sapiens); test: Agonist activity at human TLR7/8 expressed in human PBMC cells assessed as induction of MIP-1alpha production by measuring concentration required to induce maximal response incubated for 12 hrs by multiplexed immunoassay; format: cell-based; conditions: filed as agonist; method in brief: as §1
CT26 [14] = test: Synergistic antitumor activity against mouse CT26 cells implanted in BALB/c mouse assessed as suppression of tumor growth at 12.5 ug, ip administered once a week in presence of anti-PD-1 antibodies and measured every 3 days for 23 days; format: functional, organism-based; conditions: dose 12.5 µg, time 23.0 day
[15] = Toxicity in BALB/c mouse implanted with mouse CT26 cells assessed as decrease in body weight at 1.2 g, ip administered on day 4 in combination with anti-PD-1 antibodies measured after 4 days; format: organism-based; conditions: in vivo, 96 h, time 4 day; method in brief: as §3
[16] = Toxicity in BALB/c mouse implanted with mouse CT26 cells assessed as reduction in survival at 25 ug, ip administered once a week in presence of anti-PD-1 antibodies and measured 60 days post tumor implantation; format: organism-based; conditions: in vivo, 1440 h, dose 25 µg, time 60 day
Method in brief: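 Survival study in CT26-bearing BALB/c mice (n = 10 per group), treated from a tumor volume of 100 mm³. Dosing was 25 μg agonist ip once weekly plus anti-PD-1 antibody at 200 μg ip twice weekly; IgG isotype was the control. Mice were euthanized on signs of distress or at a total tumor size of 2000 mm³.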

CT26 [17] = test: Antitumor immunity against mouse CT26 cells implanted in BALB/c mouse assessed as increase in infiltration of CD4+ TH1 cells at 25 ug, ip administered once a week for 23 days by flow cytometry analysis; format: functional, organism-based; conditions: dose 25.0 µg, time 23.0 day
Method in brief: (§5)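 CT26-bearing BALB/c mice (n = 5) were treated ip once weekly with agonist, alone or with anti-PD-1 (200 μg, twice weekly). Tumours were harvested 23 days after implantation, enzymatically and mechanically dissociated into single cells, and stained for surface markers plus intracellular FoxP3 after fixation/permeabilisation. Cells were gated within CD45⁺ for CD11c⁺ DCs, CD11b⁺F4/80⁺MHCII⁺ (M1), CD206⁺ (M2), CD3/CD4/CD8, and CD4⁺CD25⁺FoxP3⁺ Treg, then analysed by flow cytometry.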

CT26 [18] = test: Antitumor immunity against mouse CT26 cells implanted in BALB/c mouse assessed as increase in infiltration of CD4+ TH1 cells at 25 ug, ip administered once a week with anti-PD-1 antibody for 23 days by flow cytometry analysis; format: functional, organism-based; conditions: dose 25.0 µg, time 23.0 day; method in brief: as §5
[19] = Acute toxicity in BALB/c mouse assessed as mortality at 100 mg/kg, ip administered as single dose; format: organism-based; conditions: in vivo
[20] = Subacute toxicity in BALB/c mouse assessed as body weight loss at 2.19 g, ip administered as single dose; format: organism-based; conditions: in vivo; method in brief: as §4
[21] = target: T1, TLR7 and TLR8 (Homo sapiens); test: Agonist activity at human TLR7/8 expressed in human PBMC cells assessed as induction of MCP-1 production by measuring concentration required to induce maximal response incubated for 12 hrs by multiplexed immunoassay; format: cell-based; conditions: filed as agonist; method in brief: as §1
CT26 [22] = test: Synergistic antitumor activity against mouse CT26 cells implanted in BALB/c mouse assessed as reduction in tumor size at 25 ug, ip administered once a week in presence of anti-PD-1 antibodies and measured every 3 days for 23 days; format: functional, organism-based; conditions: dose 25.0 µg, time 23.0 day
CT26 [23] = test: Antitumor immunity against mouse CT26 cells implanted in BALB/c mouse assessed as increase in Teff/Treg ratio at 25 ug, ip administered once a week with anti-PD-1 antibody for 23 days by flow cytometry analysis; format: functional, organism-based; conditions: dose 25.0 µg, time 23.0 day; method in brief: as §5

For COCCNc1nc(N)nc2ccc(Cc3ccc(CN(C)C)cc3)nc12, the Activity [1] was “Active”, the Activity [2] was “Active” and the Activity (CT26 [3]) was “Active”. The Activity [4] was “Non-Toxic”, the Activity [5] was “Non-Toxic” and the TGI (CT26 [6]) was 82.8%. The TGI (CT26 [7]) was 88.9%, the Activity [8] was “Toxic” and the Activity [9] was “Toxic”.

CCCCNc1nc(N)nc2ccc(Cc3ccc(CN(C)C)cc3)nc12 showed an ECmax [10] of 0.1 µg/mL, an ECmax [11] of 0.1 µg/mL and an ECmax [12] of 0.1 µg/mL. The ECmax [13] was 0.1 µg/mL, the Activity (CT26 [14]) was “Active” and the Activity [15] was “Non-Toxic”. For the same compound, the Activity [16] was “Non-Toxic”, the Activity (CT26 [17]) was “Active” and the Activity (CT26 [18]) was “Active”. For the same compound, the Activity [19] was “Toxic”, the Activity [20] was “Toxic” and the ECmax [21] was 0.1 µg/mL. For the same compound, the Activity (CT26 [22]) was “inactive” and the Activity (CT26 [23]) was “Active”.

Reference: ChEMBL document CHEMBL5036324 (J Med Chem, 2021)
